The values that follow come from ChEMBL document CHEMBL1127609, “Cyclic benzamides as mixed dopamine D2/serotonin 5-HT2 receptor antagonists: potential atypical antipsychotic agents” (J Med Chem, 1994).

Assay [1] concerns the target T1, 5-hydroxytryptamine receptor 1A (Rattus norvegicus, UniProt P19327).
T1 sequence (P19327 whole entry): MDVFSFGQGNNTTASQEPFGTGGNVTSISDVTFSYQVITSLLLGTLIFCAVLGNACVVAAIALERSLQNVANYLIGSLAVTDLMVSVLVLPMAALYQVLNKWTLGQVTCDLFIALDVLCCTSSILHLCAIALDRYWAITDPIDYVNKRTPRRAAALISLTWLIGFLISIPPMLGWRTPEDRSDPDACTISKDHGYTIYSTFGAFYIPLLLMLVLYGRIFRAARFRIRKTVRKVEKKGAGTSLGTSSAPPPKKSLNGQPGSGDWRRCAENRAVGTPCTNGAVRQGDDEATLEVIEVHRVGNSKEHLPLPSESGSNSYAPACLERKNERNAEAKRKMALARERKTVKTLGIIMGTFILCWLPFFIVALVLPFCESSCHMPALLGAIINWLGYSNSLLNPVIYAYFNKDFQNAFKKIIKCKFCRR
Briefly: In vitro binding affinity was measured on serotonergic 5-hydroxytryptamine 1A receptor by displacement of [3H]- tetralin. In a few lines: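 Rat hippocampus membranes from male Sprague-Dawley rats, homogenized in 50 mM Tris pH 7.7, preincubated 10 min at 37 °C. Final incubation buffer was 50 mM Tris, 4 mM CaCl2, 10 μM pargyline, 0.1% ascorbic acid, pH 7.4. [3H]-8-OH-DPAT at 0.3 nM final, 30 min at 25 °C, then filtration. Nonspecific binding was defined with 10 μM serotonin.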
For orientation: In a radioligand displacement assay an active substance lowers the binding of a labelled ligand.

Assay [2] concerns the target Serotonin 2 (5-HT2) receptor (Rattus norvegicus, UniProt P30994+P08909+P14842). The experiment in a line: In vitro binding affinity was measured on serotonergic 5-hydroxytryptamine 2 receptor by displacement of [3H]- ketanserin. Type of assay: protein assay.
The test system of assay [3] is Mus musculus. Briefly: In vivo the ability to antagonize the apomorphine induced climbing response in mice. Type of assay: functional. In outline:
(§1)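 Male CD-1 mice (20–25 g) were acclimated ≥30 min in wire-mesh cages. Drug in 0.5% methyl cellulose or vehicle was given po 60 min before sc apomorphine HCl 5 mg/kg in 0.0001 N HCl, N = 6/dose group. Climbing and stereotypy were scored every 5 min for 30 min, starting at 5 min. The six scores were averaged and % antagonism taken versus controls. ED50 by Litchfield–Wilcoxon.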

Assay [4] concerns Mus musculus. Briefly: Tested in vivo for their ability to induction of catalepsy in mice after peroral administration. The format is functional. Particulars: po. In outline:
(§2)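 Catalepsy induction was tested in male CD-1 mice (20–25 g). Drug was given in 0.5% methyl cellulose vehicle at 0.5–2.0 mL/100 g. ED50 by Litchfield–Wilcoxon.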

The test system of assay [5] is Mus musculus. Briefly: In vivo the ability to antagonize the apomorphine induced climbing response in mice after peroral administration. The format is functional. Particulars: po. In a few lines: as §1
For assay [6], the system named is Mus musculus. Briefly: Tested in vivo for their ability to antagonize the apomorphine induced stereotypy response in mice after peroral administration. Type of assay: functional. The following applies: po. In outline: as §1
Assay [7] concerns Mus musculus. Briefly: Tested in vivo for their ability to induction of catalepsy in mice. The format is functional. In outline: as §2
Assay [8] deals with Mus musculus. Briefly: Tested in vivo for their ability to antagonize the apomorphine induced stereotypy response in mice. The format is functional. In a few lines: as §1

One may read the IC50 as the midpoint of a concentration-inhibition curve. A higher IC50 goes with weaker potency. As usually defined, the ED50 is the dose at which the effect has come halfway, by size or by number of responders.

In the case of `O=C1c2ccccc2C(=O)N1CCCCN1CCN(c2nsc3ccccc23)CC1`, the IC50 was 0.19 nM in assay [1] and 7.6 nM in assay [2]. For the same compound, the 50% effective dose (ED50) in assay [3] (Mus musculus, read-out: ED50) was 6.2 mg/kg.
On to `O=c1c2ccccc2nnn1CCCCN1CCN(c2nsc3ccccc23)CC1`, for which the 50% inhibitory concentration (IC50) in assay [1] is 1.7 nM; in assay [2], 2.9 nM. In addition, the median effective dose (ED50) in assay [4] amounted to 252 mg/kg; in assay [5] it was 19.1 mg/kg; in assay [6], 57.8 mg/kg.
Take `O=c1c2ccccc2ncn1CCCCN1CCN(c2nsc3ccccc23)CC1`: the IC50 in assay [1] was found to be 0.59 nM; in assay [2], 2.3 nM. In assay [5], this compound returned a median effective dose (ED50) of 6.2 mg/kg.
The matching figures for `O=c1c2ccccc2[nH]n1CCCCN1CCN(c2nsc3ccccc23)CC1`: 350 nM, 150 nM and > 25 mg/kg.
The like results for `O=c1c2ccccc2sn1CCCCN1CCN(c2nsc3ccccc23)CC1` were, in that order, 120 nM, 140 nM and > 25 mg/kg.
For `O=C1c2ccccc2CCCN1CCCCN1CCN(c2nsc3ccccc23)CC1`, the IC50 was 4.1 nM in assay [1] and 4.2 nM in assay [2]. Also, in assay [3] (Mus musculus, read-out: ED50), the ED50 is > 25 mg/kg.
`O=C1c2ccccc2CN1CCCCN1CCN(c2nsc3ccccc23)CC1`: the values for the half-maximal inhibitory concentration (IC50) in assay [1] and in assay [2] were 7 nM and 5.1 nM, respectively. The 50% effective dose (ED50) was > 360 mg/kg in assay [7]; 6.3 mg/kg in assay [3] (Mus musculus, read-out: ED50); 24.7 mg/kg in assay [8].
Turning to `Cc1nn(CCCCN2CCN(c3nsc4ccccc34)CC2)c(=O)c2ccccc12`, the IC50 in assay [1] came to 3.4 nM; in assay [2] it was 0.84 nM. This compound showed an ED50 in assay [5] of 30.4 mg/kg.
With `O=C1Cc2ccccc2C(=O)N1CCCCN1CCN(c2nsc3ccccc23)CC1`, the concentration for half-maximal inhibition (IC50) is 1.8 nM in assay [1] and 4.7 nM in assay [2]. In addition, the 50% effective dose (ED50) is 133 mg/kg in assay [7]; 12.2 mg/kg in assay [3] (Mus musculus, read-out: ED50); 40.3 mg/kg in assay [8].
For `CCOC(=O)n1c2ccccc2c(=O)n1CCCCN1CCN(c2nsc3ccccc23)CC1`, the results for the IC50 in assay [1] and in assay [2] were 33 nM and 7.9 nM, respectively. In assay [3] (Mus musculus, read-out: ED50), the ED50 is > 25 mg/kg.
Take `O=c1[nH]n(CCCCN2CCN(c3nsc4ccccc34)CC2)c(=O)c2ccccc12`: the IC50 in assay [1] was found to be 2.6 nM; in assay [2], 76 nM. Besides, the 50% effective dose (ED50) in assay [5] was > 25 mg/kg.
`O=c1c2ccccc2cnn1CCCCN1CCN(c2nsc3ccccc23)CC1`: the half-maximal inhibitory concentration (IC50) in assay [1] was determined as 10 nM; in assay [2], 1.8 nM. Besides, the 50% effective dose (ED50) in assay [4] was determined as 70.4 mg/kg; in assay [5], 9.5 mg/kg; in assay [6], 29.8 mg/kg.
`O=C1c2ccccc2CCN1CCCCN1CCN(c2nsc3ccccc23)CC1`: the IC50 in assay [1] came to 0.64 nM; in assay [2] it was 1.9 nM. Besides, in assay [3] (Mus musculus, read-out: ED50), the ED50 is 16.4 mg/kg.
On to `O=C1c2ccccc2S(=O)(=O)N1CCCCN1CCN(c2nsc3ccccc23)CC1`, for which the IC50 was 0.4 nM in assay [1] and 1.1 nM in assay [2]. The same compound showed an ED50 in assay [5] of 48.7 mg/kg.
Regarding `O=C1C2CCCCC2C=NN1CCCCN1CCN(c2nsc3ccccc23)CC1` (stereo in doubt; 52), the IC50 in assay [1] turned out to be 0.82 nM; in assay [2], 0.76 nM. In addition, in assay [3], the ED50 was 16.2 mg/kg.
As for `O=C1C2CCCCC2C=NN1CCCCN1CCN(c2nsc3ccccc23)CC1` (stereo in doubt; 53), the IC50 turned out to be 0.021 nM in assay [1] and 0.38 nM in assay [2]. The ED50 in assay [3] (Mus musculus, read-out: ED50) stood at 25 mg/kg.
For `O=C(CCCN1CCC(O)(c2ccc(Cl)cc2)CC1)c1ccc(F)cc1` [HALOPERIDOL], the ED50 in assay [7] stood at 3 mg/kg; in assay [8], 0.9 mg/kg.
